Converted amounts (≈) assume the structure as drawn. The source made the active and inactive calls. No cut-off for these calls is given here.
Tests used:
Assay type in all cases: functional
Rattus norvegicus [1] = species: Rattus norvegicus; experiment: Effect on basal respiration rate in Wistar rat heart mitochondrial respiratory chain using pyruvate and malate as substrate at 0.4 to 1.2 ng/mL; settings: Mitochondria
In short: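 Clark-type electrode oxygen uptake at 37 C, pH 7.1 imidazole/taurine/MES medium with 3 mM KH2PO4, 0.1 μM free Ca2+. Substrates 6 mM pyruvate + 6 mM malate; compound at 0.4, 0.8, 1.2 ng/mL; State 2 (V0) rate registered, nmol O/min/mg protein.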

[2] = (§1) Effect on mitochondrial respiratory chain in Wistar rat heart mitochondria assessed as increase in state 2 respiratory rate using pyruvate and malate as substrate
In short: (§2)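 Isolated male Wistar rat heart mitochondria at 0.5 mg protein/mL. O2 uptake was recorded by Clark electrode at 37 C in pH 7.1 imidazole/taurine/MES medium (3 mM KH2PO4, 0.1 μM free Ca2+). Substrates were 6 mM pyruvate + 6 mM malate, 12 mM succinate + 2 mM amytal, or 9 μM palmitoyl-L-carnitine + 0.24 mM malate. Sequence: State 2 (V0), then 1 mM ADP (State 3), then 32 μM cytochrome c. RCI = VADP/V0. Rates in nmol O/min/mg; n = 3–4.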

Rattus norvegicus [3] = species: Rattus norvegicus; experiment: as §1; in short: as §2
Rattus norvegicus [4] = species: Rattus norvegicus; experiment: Effect on mitochondrial respiratory chain in Wistar rat heart mitochondria assessed as state 2 respiratory rate per mg protein using succinate and amytal sodium as substrate at 1.6 ng/mL; in short: as §2
Rattus norvegicus [5] = species: Rattus norvegicus; experiment: Effect on mitochondrial respiratory chain in Wistar rat heart mitochondria assessed as state 2 respiratory rate per mg protein using succinate and amytal sodium as substrate at 5 ng/mL; in short: as §2
Rattus norvegicus [6] = species: Rattus norvegicus; experiment: Effect on mitochondrial respiratory chain in Wistar rat heart mitochondria assessed as state 2 respiratory rate using palmitoyl-L-carnitine and malate as substrate at 1.6 ng/mL; in short: as §2
Rattus norvegicus [7] = species: Rattus norvegicus; experiment: Effect on mitochondrial respiratory chain in Wistar rat heart mitochondria assessed as state 3 respiratory rate using pyruvate and malate as substrate at 5 ng/mL; in short: as §2
Rattus norvegicus [8] = species: Rattus norvegicus; experiment: Effect on mitochondrial respiratory chain in Wistar rat heart mitochondria assessed as state 3 respiratory rate using succinate and amytal sodium as substrate at 5 ng/mL; in short: as §2
Rattus norvegicus [9] = species: Rattus norvegicus; experiment: Effect on mitochondrial respiratory chain in Wistar rat heart mitochondria assessed as increase in state 2 respiration rate using pyruvate and malate as substrate at 50 to 200 ng/mL; in short: as §2
Rattus norvegicus [10] = species: Rattus norvegicus; experiment: Effect on mitochondrial respiratory chain in Wistar rat heart mitochondria assessed as increase in state 3 respiration rate using pyruvate and malate as substrate in presence ADP at 50 to 200 ng/mL; in short: as §2
Rattus norvegicus [11] = species: Rattus norvegicus; experiment: Effect on mitochondrial respiratory chain in Wistar rat heart mitochondria assessed as decrease in respiratory control index at 50 to 200 ng/mL; set-up: scale not given: the % may be the effect or the level left; in short: as §2
Rattus norvegicus [12] = species: Rattus norvegicus; experiment: Antioxidant activity in Wistar rat heart mitochondria assessed as reduction in H2O2 production at 5 ng/mL by Amplex red based fluorimetric analysis; set-up: scale not given: the % may be the effect or the level left
In short: (§3)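 Male Wistar rat heart mitochondria (0.25 mg/mL) incubated 7 min at 37 C in respiration medium with 6 mM each pyruvate and malate plus 16 ng/mL antimycin A. CCCP (1 μM) was the uncoupler reference. Then 5 μM Amplex Red and 2 U/mL horseradish peroxidase were added; fluorescence at ex 544/em 590 nm, calibrated with known H2O2; n = 3.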

Rattus norvegicus [13] = species: Rattus norvegicus; experiment: Antioxidant activity in Wistar rat heart mitochondria assessed as reduction in H2O2 production at 1.6 ng/mL by Amplex red based fluorimetric analysis; set-up: scale not given: the % may be the effect or the level left; in short: as §3
Rattus norvegicus [14] = species: Rattus norvegicus; experiment: Effect on mitochondrial respiratory chain in rat heart mitochondria assessed as stimulation of state 2 respiration rate 12.6 ng/mL
Rattus norvegicus [15] = species: Rattus norvegicus; experiment: Effect on mitochondrial respiratory chain in rat heart mitochondria assessed as stimulation of state 2 respiration rate 4.9 ng/mL
Rattus norvegicus [16] = species: Rattus norvegicus; experiment: Effect on mitochondrial respiratory chain in rat heart mitochondria assessed as stimulation of state 2 respiration rate 449 ng/mL
Rattus norvegicus [17] = species: Rattus norvegicus; experiment: Effect on mitochondrial respiratory chain in rat heart mitochondria assessed as stimulation of state 2 respiration rate 293 ng/mL
Rattus norvegicus [18] = species: Rattus norvegicus; experiment: Effect on mitochondrial respiratory chain in rat heart mitochondria assessed as stimulation of state 2 respiration rate 7 ng/mL
Rattus norvegicus [19] = species: Rattus norvegicus; experiment: Effect on mitochondrial respiratory chain in rat heart mitochondria assessed as stimulation of state 2 respiration rate 26 ng/mL
Rattus norvegicus [20] = species: Rattus norvegicus; experiment: Effect on mitochondrial respiratory chain in Wistar rat heart mitochondria assessed as increase in state 2 respiratory rate using palmitoyl-L-carnitine and malate as substrate at 5 ng/mL; in short: as §2
Rattus norvegicus [21] = species: Rattus norvegicus; experiment: Effect on mitochondrial respiratory chain in Wistar rat heart mitochondria assessed as increase in complex-1 dependent state 2 respiratory rate per mg protein using pyruvate and malate as substrate at 1.6 ng/mL; in short: as §2
Rattus norvegicus [22] = species: Rattus norvegicus; experiment: Effect on mitochondrial respiratory chain in Wistar rat heart mitochondria assessed as state 3 respiratory rate using palmitoyl-L-carnitine and malate as substrate at 5 ng/mL; in short: as §2
Rattus norvegicus [23] = species: Rattus norvegicus; experiment: Effect on mitochondrial respiratory chain in Wistar rat heart mitochondria assessed as increase in state 2 respiratory rate using palmitoyl-L-carnitine and malate as substrate at 1.6 ng/mL; in short: as §2
Rattus norvegicus [24] = species: Rattus norvegicus; experiment: Effect on mitochondrial respiratory chain in Wistar rat heart mitochondria assessed as increase in state 2 respiratory rate per mg protein using succinate and amytal sodium as substrate at 5 ng/mL; in short: as §2
Rattus norvegicus [25] = species: Rattus norvegicus; experiment: Effect on mitochondrial respiratory chain in Wistar rat heart mitochondria assessed as increase in state 2 respiratory rate per mg protein using succinate and amytal sodium as substrate at 1.6 ng/mL; in short: as §2
Rattus norvegicus [26] = species: Rattus norvegicus; experiment: Effect on mitochondrial respiratory chain in Wistar rat heart mitochondria assessed as increase in complex-1 dependent state 2 respiratory rate per mg protein using pyruvate and malate as substrate at 5 ng/mL; in short: as §2
Rattus norvegicus [27] = species: Rattus norvegicus; experiment: Effect on mitochondrial respiratory chain in Wistar rat heart mitochondria assessed as state 2 respiratory rate using palmitoyl-L-carnitine and malate as substrate at 5 ng/mL; in short: as §2
Rattus norvegicus [28] = species: Rattus norvegicus; experiment: Effect on mitochondrial respiratory chain in Wistar rat heart mitochondria assessed as respiratory rate per mg protein using pyruvate and malate as substrate (reference value: 52 +/- 7 nmol/min); in short: as §2
Rattus norvegicus [29] = species: Rattus norvegicus; experiment: Effect on mitochondrial respiratory chain in Wistar rat heart mitochondria assessed as respiratory rate per mg protein using pyruvate and malate as substrate in presence of ADP (reference value: 389+/-40 nmol/min); in short: as §2
Rattus norvegicus [30] = species: Rattus norvegicus; experiment: Effect on mitochondrial respiratory chain in Wistar rat heart mitochondria assessed as ratio of respiratory rate in presence of ADP and cytochrome C to respiratory rate in presence of ADP using pyruvate and malate as substrate (reference value: 1.6+/-0.2); in short: as §2
Rattus norvegicus [31] = species: Rattus norvegicus; experiment: Effect on mitochondrial respiratory chain in Wistar rat heart mitochondria assessed as respiratory control index using pyruvate and malate as substrate (reference value: 8.0+/-1.2); in short: as §2
Rattus norvegicus [32] = species: Rattus norvegicus; experiment: Effect on mitochondrial respiratory chain in Wistar rat heart mitochondria assessed as respiratory rate per mg protein using palmitoyl-L-carnitine and malate as substrate (reference value: 85+/-4 nmol/min); in short: as §2
Rattus norvegicus [33] = species: Rattus norvegicus; experiment: Effect on mitochondrial respiratory chain in Wistar rat heart mitochondria assessed as respiratory rate per mg protein using succinate and amytal sodium as substrate (reference value: 238+/-39 nmol/min); in short: as §2
Rattus norvegicus [34] = species: Rattus norvegicus; experiment: Effect on mitochondrial respiratory chain in Wistar rat heart mitochondria assessed as respiratory rate per mg protein using palmitoyl-L-carnitine and malate as substrate in presence of ADP (reference value: 436+/-54 nmol/min); in short: as §2
Rattus norvegicus [35] = species: Rattus norvegicus; experiment: Effect on mitochondrial respiratory chain in Wistar rat heart mitochondria assessed as respiratory rate per mg protein using succinate and amytal sodium as substrate in presence of ADP (reference value: 606+/-108 nmol/min); in short: as §2
Rattus norvegicus [36] = species: Rattus norvegicus; experiment: Effect on mitochondrial respiratory chain in Wistar rat heart mitochondria assessed as ratio of respiratory rate in presence of ADP and cytochrome c to respiratory rate in presence of ADP using succinate and amytal sodium as substrate (reference value: 1.8+/- 0.1); in short: as §2
Rattus norvegicus [37] = species: Rattus norvegicus; experiment: Effect on mitochondrial respiratory chain in Wistar rat heart mitochondria assessed as respiratory control index using succinate and amytal sodium as substrate (reference value: 2.5+/- 0.1); in short: as §2
Rattus norvegicus [38] = species: Rattus norvegicus; experiment: Effect on mitochondrial respiratory chain in Wistar rat heart mitochondria assessed as ratio of respiratory rate in presence of ADP and cytochrome c to respiratory rate in presence of ADP using palmitoyl-L-carnitine and malate as substrate (reference value: 1.3+/-0.1); in short: as §2
Rattus norvegicus [39] = species: Rattus norvegicus; experiment: Effect on mitochondrial respiratory chain in Wistar rat heart mitochondria assessed as respiratory control index using palmitoyl-L-carnitine and malate as substrate (reference value: 5.2+/-0.4); in short: as §2
Rattus norvegicus [40] = species: Rattus norvegicus; experiment: Effect on mitochondrial respiratory chain in Wistar rat heart mitochondria assessed as complex-1 dependent state 2 respiratory rate per mg protein using pyruvate and malate as substrate at 1.6 ng/mL; in short: as §2
Rattus norvegicus [41] = species: Rattus norvegicus; experiment: Effect on mitochondrial respiratory chain in Wistar rat heart mitochondria assessed as complex-1 dependent state 2 respiratory rate per mg protein using pyruvate and malate as substrate at 5 ng/mL; in short: as §2

C[C@H]1[C@H](C)CC[C@]2(C(=O)O)CC[C@]3(C)C(=CC[C@@H]4[C@@]5(C)CC[C@H](O)C(C)(C)[C@@H]5CC[C@]43C)[C@H]12 [URSOLIC ACID]
Activity (Rattus norvegicus [1]): inactive
EC50 [2]: 4.1 ng/mL (≈ 8.98 nM)
Activity (Rattus norvegicus [3]): Dose-dependent effect
Activity (Rattus norvegicus [4]): 279 nmol/min
Activity (Rattus norvegicus [5]): 299 nmol/min
Activity (Rattus norvegicus [6]): 90 nmol/min
Activity (Rattus norvegicus [7]): inactive
Activity (Rattus norvegicus [8]): inactive
Activity (Rattus norvegicus [9]): 40%
Activity (Rattus norvegicus [10]): inactive
Activity (Rattus norvegicus [11]): 45%
Activity (Rattus norvegicus [12]): 55.6%
Activity (Rattus norvegicus [13]): 49.5%
Activity (Rattus norvegicus [14]): 11%
Activity (Rattus norvegicus [15]): 11%
Activity (Rattus norvegicus [16]): 11%
Activity (Rattus norvegicus [17]): 11%
Activity (Rattus norvegicus [18]): 11%
Activity (Rattus norvegicus [19]): 70%
Activity (Rattus norvegicus [20]): 10%
Activity (Rattus norvegicus [21]): 15%
Activity (Rattus norvegicus [22]): inactive
Activity (Rattus norvegicus [23]): 10%
Activity (Rattus norvegicus [24]): 26%
Activity (Rattus norvegicus [25]): 17%
Activity (Rattus norvegicus [26]): 28%
Activity (Rattus norvegicus [27]): 92 nmol/min
Activity (Rattus norvegicus [28]): 61 nmol/min
Activity (Rattus norvegicus [29]): 374 nmol/min
Ratio (Rattus norvegicus [30]): 1.5
Ratio (Rattus norvegicus [31]): 4.8
Activity (Rattus norvegicus [32]): 82 nmol/min
Activity (Rattus norvegicus [33]): 238 nmol/min
Activity (Rattus norvegicus [34]): 403 nmol/min
Activity (Rattus norvegicus [35]): 599 nmol/min
Ratio (Rattus norvegicus [36]): 1.5
Ratio (Rattus norvegicus [37]): 2
Ratio (Rattus norvegicus [38]): 1.2
Ratio (Rattus norvegicus [39]): 4.4
Activity (Rattus norvegicus [40]): 70 nmol/min
Activity (Rattus norvegicus [41]): 78 nmol/min

— ChEMBL document CHEMBL2146380, “Uncoupling and antioxidant effects of ursolic acid in isolated rat heart mitochondria” (J Nat Prod, 2011)
